Results: publication PMC5582369 (British Journal of Clinical Pharmacology, 2017)
One block for each molecule: values may come before it.

Columns and labels:
[1] = Cefadroxil plasma pharmacokinetics, phase 1 two-period crossover study; format: in vivo, healthy volunteers (human)
PepT1 = settings: in vitro; cited from earlier work
[2] = Tenapanor plasma concentration; format: in vivo, healthy volunteers (human); settings: tenapanor 15 mg b.i.d., day 5
How it was run: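 Blood was drawn predose and 1, 2 and 4 h after the day-5 morning dose of the test compound (15 mg twice daily from day 1). Plasma was extracted liquid–liquid with a deuterated internal standard, evaporated under nitrogen and reconstituted. Analysis was by LC-MS/MS, validated over 0.500–100 ng ml–1, with a lower limit of quantitation of 0.5 ng ml–1.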

NHE3 = molecular target: T1, NHE3 (Homo sapiens, UniProt P48764); assay: Stool frequency and consistency; format: in vivo, healthy volunteers (human); settings: mean ± SD over overall tenapanor 15 mg b.i.d. dosing period; day –1: 3.7 ± 1.0
T1 sequence (P48764 26-834): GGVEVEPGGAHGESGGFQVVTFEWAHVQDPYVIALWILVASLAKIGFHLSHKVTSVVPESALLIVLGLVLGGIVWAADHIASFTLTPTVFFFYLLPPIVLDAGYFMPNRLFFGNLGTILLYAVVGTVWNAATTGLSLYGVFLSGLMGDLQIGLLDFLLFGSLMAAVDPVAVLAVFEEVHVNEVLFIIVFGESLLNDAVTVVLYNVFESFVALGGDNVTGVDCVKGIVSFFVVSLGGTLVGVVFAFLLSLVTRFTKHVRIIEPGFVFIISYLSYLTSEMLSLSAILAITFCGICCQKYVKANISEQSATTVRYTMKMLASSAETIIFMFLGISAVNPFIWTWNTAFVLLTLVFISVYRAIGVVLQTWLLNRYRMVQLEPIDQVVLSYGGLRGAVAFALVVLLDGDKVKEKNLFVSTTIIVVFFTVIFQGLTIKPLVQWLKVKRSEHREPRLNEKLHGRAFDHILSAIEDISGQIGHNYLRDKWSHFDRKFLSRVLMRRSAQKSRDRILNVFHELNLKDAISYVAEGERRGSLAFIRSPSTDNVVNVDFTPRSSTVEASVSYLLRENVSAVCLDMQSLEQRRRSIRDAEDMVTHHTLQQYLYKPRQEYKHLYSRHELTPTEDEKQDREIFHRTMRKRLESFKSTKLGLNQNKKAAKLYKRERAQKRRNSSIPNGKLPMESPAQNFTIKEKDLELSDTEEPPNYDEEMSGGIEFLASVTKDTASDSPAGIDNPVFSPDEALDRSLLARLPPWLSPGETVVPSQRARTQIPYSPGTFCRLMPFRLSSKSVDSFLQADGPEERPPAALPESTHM

[3] = Safety and tolerability assessments; format: in vivo, healthy volunteers (human)
How it was run: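 Healthy adults (18–50 y, BMI 18–30 kg m–2, 50–100 kg) got the oral test compound 15 mg twice daily for 4 days, then a single 15 mg dose with a 500 mg probe cephalosporin on day 5, 5–10 min before standardized meals. Adverse events were monitored from screening to follow-up, 7–10 days after the last dose. Vital signs, ECGs, physical exams and clinical labs were also collected.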

Na+/H+ exchange = settings: healthy volunteers, cited from earlier work
[4] = whole study, all AEs occurred in the tenapanor treatment period

t½ (apparent terminal half-life) of cefadroxil ([1]; cefadroxil 500 mg alone, geometric mean (GCV, %), n = 28): 2.0 (11.1) h
Tmax ([1]; human, plasma, oral, 500 mg): 1.5 h
Compound: CC1=C(C(=O)O)N2C(=O)[C@@H](NC(=O)[C@H](N)c3ccc(O)cc3)[C@H]2SC1 [Cefadroxil]
Affinity for PepT1 (PepT1): moderate affinity

Detection of tenapanor in plasma [2]: not detected in plasma
BSFS score (stool consistency) (NHE3): 5.4 ± 1.2
Compound: CN1Cc2c(Cl)cc(Cl)cc2[C@H](c2cccc(S(=O)(=O)NCCOCCOCCNC(=O)NCCCCNC(=O)NCCOCCOCCNS(=O)(=O)c3cccc([C@@H]4CN(C)Cc5c(Cl)cc(Cl)cc54)c3)c2)C1 [Tenapanor]
Serious AEs or discontinuations due to AEs ([3]; during the study, 28 volunteers): No serious AEs or discontinuations due to AEs
Tolerability ([3]; tenapanor 15 mg b.i.d., 28 volunteers): generally well tolerated
Abdominal distension (n volunteers) [3, 4]: 4
Abdominal pain (n volunteers) [3, 4]: 4
Abnormal gastrointestinal sounds (n volunteers) [3, 4]: 3
Diarrhoea (n volunteers) [3, 4]: 2
Flatulence (n volunteers) [3, 4]: 2

Compound: N=C(N)NC(=O)c1nc(Cl)c(N)nc1N [Amiloride]
Effect on gastrointestinal uptake of amoxicillin (Na+/H+ exchange): decrease the gastrointestinal uptake
Effect on amoxicillin absorption in the gut (Na+/H+ exchange; jejunal perfusion with amiloride and amoxicillin): did not affect amoxicillin absorption
